Results reported in ChEMBL document CHEMBL3525945, “Metabolic switching of BILR 355 in the presence of ritonavir. II. Uncovering novel contributions by gut bacteria and aldehyde oxidase” (Drug Metab Dispos, 2012).

Columns and labels:
[1] = Drug metabolism in human liver S9 fraction assessed as BILR355 formation at 10 uM by LC-MS/MS analysis in presence of NADPH; format: ADME, subcellular; conditions: s9, 10 µM
Procedure, shortened: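 BILR 402 (10 μM final) was incubated with human liver S9 or cytosol (1 mg/mL protein) in 0.05 M potassium phosphate pH 7.4 at 37 °C. Runs were done with or without 2.5 mM NADPH. Samples at 10, 20, 30 and 60 min were quenched in nevirapine/acetonitrile, filtered and analysed by LC-MS/MS; duplicate.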

Cytochrome P450 2B6 = biological target: T1, Cytochrome P450 2B6 (Homo sapiens, UniProt P20813); test: Activity at recombinant CYP2B6 (unknown origin) expressed in baculovirus-infected insect cells assessed as enzyme-mediated drug depletion at 1 to 10 uM by LC-MS/MS analysis in presence of NADPH; format: ADME
T1 sequence (P20813 whole entry): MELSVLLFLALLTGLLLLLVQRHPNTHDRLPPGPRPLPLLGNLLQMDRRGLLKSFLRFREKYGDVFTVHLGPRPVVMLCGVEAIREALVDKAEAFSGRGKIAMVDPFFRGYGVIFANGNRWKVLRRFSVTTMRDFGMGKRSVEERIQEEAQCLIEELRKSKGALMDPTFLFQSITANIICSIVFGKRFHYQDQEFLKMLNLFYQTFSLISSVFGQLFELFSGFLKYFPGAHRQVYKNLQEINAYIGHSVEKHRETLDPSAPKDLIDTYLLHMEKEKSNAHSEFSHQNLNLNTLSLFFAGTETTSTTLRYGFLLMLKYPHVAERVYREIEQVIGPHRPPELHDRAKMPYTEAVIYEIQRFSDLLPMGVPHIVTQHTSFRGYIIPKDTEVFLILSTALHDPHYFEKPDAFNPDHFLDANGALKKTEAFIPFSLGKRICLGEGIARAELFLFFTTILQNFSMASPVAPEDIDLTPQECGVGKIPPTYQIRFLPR
Procedure, shortened: (§1)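 BILR 402 (1 or 10 μM) with baculovirus/insect-cell recombinant CYPs, levels scaled to average liver content (1A2 2, 2A6 1, 2B6 0.1, 2C9 1.5, 2C19 1.5, 2D6 0.3, 3A4 5 pmol/mL). Buffer 0.1 M potassium phosphate, 5 mM MgCl2, pH 7.4; 2.5 mM NADPH; 37 °C. Non-transfected insect microsomes served as controls. Aliquots taken 0.5–30 min and acetonitrile-quenched; depletion measured by LC-MS/MS with isotope-labelled internal standard.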

Cytochrome P450 2A6 = biological target: T2, Cytochrome P450 2A6 (Homo sapiens, UniProt P11509); test: Activity at recombinant CYP2A6 (unknown origin) expressed in baculovirus-infected insect cells assessed as enzyme-mediated drug depletion at 1 to 10 uM by LC-MS/MS analysis in presence of NADPH; format: ADME; procedure, shortened: as §1
T2 sequence (P11509 whole entry): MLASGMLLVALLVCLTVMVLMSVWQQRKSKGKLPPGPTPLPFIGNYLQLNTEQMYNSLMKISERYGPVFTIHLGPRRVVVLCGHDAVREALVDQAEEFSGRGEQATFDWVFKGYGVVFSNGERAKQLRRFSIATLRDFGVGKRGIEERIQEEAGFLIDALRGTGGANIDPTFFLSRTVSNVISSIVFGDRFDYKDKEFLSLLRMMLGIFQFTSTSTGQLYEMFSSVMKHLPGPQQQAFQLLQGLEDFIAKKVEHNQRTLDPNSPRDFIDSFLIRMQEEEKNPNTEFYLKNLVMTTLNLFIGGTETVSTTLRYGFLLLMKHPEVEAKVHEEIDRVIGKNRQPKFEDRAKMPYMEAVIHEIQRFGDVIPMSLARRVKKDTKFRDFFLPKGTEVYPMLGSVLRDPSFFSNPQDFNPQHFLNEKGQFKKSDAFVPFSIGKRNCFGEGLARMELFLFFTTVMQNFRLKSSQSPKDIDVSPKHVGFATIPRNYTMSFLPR

Cytochrome P450 1A2 = biological target: T3, Cytochrome P450 1A2 (Homo sapiens, UniProt P05177); test: Activity at recombinant CYP1A2 (unknown origin) expressed in baculovirus-infected insect cells assessed as enzyme-mediated drug depletion at 1 to 10 uM by LC-MS/MS analysis in presence of NADPH; format: ADME; procedure, shortened: as §1
T3 sequence (P05177 whole entry): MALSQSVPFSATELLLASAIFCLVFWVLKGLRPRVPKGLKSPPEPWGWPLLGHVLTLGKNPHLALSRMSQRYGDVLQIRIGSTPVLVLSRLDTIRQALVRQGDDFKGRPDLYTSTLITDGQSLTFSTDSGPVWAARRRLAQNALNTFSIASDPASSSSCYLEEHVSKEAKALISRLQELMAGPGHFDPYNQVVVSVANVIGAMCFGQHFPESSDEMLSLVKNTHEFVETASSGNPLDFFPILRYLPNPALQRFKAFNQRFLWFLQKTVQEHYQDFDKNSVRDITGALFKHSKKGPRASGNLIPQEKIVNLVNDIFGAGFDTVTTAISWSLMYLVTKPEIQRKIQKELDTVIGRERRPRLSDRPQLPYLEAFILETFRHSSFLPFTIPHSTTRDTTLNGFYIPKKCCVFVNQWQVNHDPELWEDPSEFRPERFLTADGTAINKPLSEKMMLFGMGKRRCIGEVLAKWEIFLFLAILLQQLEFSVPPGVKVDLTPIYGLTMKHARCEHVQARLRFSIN

Cytochrome P450 3A4 = Cytochrome P450 3A4 (Homo sapiens, UniProt P08684); test: Activity at recombinant CYP3A4 (unknown origin) expressed in baculovirus-infected insect cells assessed as enzyme-mediated drug depletion by measuring compound level at 10 uM after 4 mins by LC-MS/MS analysis in presence of NADPH; format: ADME
Chain of Cytochrome P450 3A4 (P08684 whole entry): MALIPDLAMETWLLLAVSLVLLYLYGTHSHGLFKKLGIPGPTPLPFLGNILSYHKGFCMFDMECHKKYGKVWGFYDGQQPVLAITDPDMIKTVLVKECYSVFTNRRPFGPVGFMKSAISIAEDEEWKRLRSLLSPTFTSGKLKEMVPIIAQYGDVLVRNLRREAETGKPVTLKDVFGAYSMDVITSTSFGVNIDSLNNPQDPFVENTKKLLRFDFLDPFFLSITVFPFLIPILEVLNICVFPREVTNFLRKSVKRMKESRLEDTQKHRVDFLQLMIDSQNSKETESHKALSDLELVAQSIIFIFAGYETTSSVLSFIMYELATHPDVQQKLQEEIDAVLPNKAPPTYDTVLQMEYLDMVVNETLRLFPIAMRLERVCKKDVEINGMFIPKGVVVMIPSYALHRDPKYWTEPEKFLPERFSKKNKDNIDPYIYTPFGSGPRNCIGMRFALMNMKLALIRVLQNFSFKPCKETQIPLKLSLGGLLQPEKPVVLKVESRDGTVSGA
Procedure, shortened: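 rCYP3A4 (5 pmol/mL) incubated with BILR 402 at 1 or 10 μM in 0.1 M potassium phosphate/5 mM MgCl2, pH 7.4, with NADPH at 37 °C. Remaining BILR 402 and BILR 355 formed were read at 4 min by LC-MS/MS against a labelled internal standard.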

Cytochrome P450 2C19 = Cytochrome P450 2C19 (Homo sapiens, UniProt P33261); test: Activity at recombinant CYP2C19 (unknown origin) expressed in baculovirus-infected insect cells assessed as enzyme-mediated drug depletion at 1 to 10 uM by LC-MS/MS analysis in presence of NADPH; format: ADME; procedure, shortened: as §1
Chain of Cytochrome P450 2C19 (P33261 whole entry): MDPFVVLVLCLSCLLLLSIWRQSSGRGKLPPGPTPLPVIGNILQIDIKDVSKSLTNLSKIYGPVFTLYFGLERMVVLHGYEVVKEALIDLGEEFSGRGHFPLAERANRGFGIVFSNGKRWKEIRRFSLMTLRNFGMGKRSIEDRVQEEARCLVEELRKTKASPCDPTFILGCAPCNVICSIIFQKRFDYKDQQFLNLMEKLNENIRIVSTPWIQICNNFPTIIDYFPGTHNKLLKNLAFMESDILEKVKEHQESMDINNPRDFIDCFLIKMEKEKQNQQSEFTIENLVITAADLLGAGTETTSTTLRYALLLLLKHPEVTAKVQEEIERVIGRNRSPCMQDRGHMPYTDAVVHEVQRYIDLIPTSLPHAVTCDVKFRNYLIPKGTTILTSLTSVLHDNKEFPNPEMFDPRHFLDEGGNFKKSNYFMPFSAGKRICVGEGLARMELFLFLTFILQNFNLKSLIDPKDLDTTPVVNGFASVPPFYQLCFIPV

CCN1c2ncc(CCOc3ccnc4ccccc34)cc2C(=O)N(C)c2cccnc21
Drug metabolism [1]: metabolite_detected
Drug metabolism (Cytochrome P450 2B6): metabolite_not_detected
Drug metabolism (Cytochrome P450 2A6): metabolite_not_detected
Drug metabolism (Cytochrome P450 1A2): metabolite_not_detected
Drug metabolism (Cytochrome P450 3A4): 5 µM
Drug metabolism (Cytochrome P450 2C19): metabolite_not_detected
